“Also recorded” adds a separate entry of the source. Like-named read-outs stand apart in the source and are kept apart here. Peptide text beside a SMILES is read from it. * marks the point of attachment. Palmitoyl = CCCCCCCCCCCCCCCC(=O)*
Legend:
PAR1 [1] = target: T1, PAR1 (Homo sapiens, UniProt P25116); conditions: cited from earlier work
T1 sequence (P25116 22-425): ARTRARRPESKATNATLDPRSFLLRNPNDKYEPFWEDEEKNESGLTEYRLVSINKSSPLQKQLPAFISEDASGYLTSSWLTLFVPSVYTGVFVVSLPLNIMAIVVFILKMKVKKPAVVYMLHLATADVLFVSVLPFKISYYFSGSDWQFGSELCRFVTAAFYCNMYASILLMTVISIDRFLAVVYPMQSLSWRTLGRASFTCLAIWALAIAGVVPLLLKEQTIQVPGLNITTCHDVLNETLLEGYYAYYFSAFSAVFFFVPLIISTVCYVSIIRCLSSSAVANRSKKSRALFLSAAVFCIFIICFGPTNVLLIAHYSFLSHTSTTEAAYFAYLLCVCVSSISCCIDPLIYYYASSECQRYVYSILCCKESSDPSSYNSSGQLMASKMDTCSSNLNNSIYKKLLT

[2] = Pharmacokinetics of PZ-128 in plasma and urine after 1 to 2 hours iv infusion; assay type: in vivo, human
[3] = Safety, tolerability and hemostasis parameters in phase 1 subjects; assay type: in vivo, human
In short: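 Single ascending IV doses went to subjects with CAD or multiple CAD risk factors. Cohorts of 0.01–2 mg/kg received 1-h infusions; a final 0.5 mg/kg cohort received a 2-h infusion after antiallergic premedication. Assessments were at baseline, 0.5, 1, 2, 6 and 24 h, and 7–10 days. APTT, INR, ACT and bleeding time were regressed on dose using repeated-measures mixed-effects models with Bonferroni post hoc correction.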

PAR1 [4] = target: T1, PAR1; test: Ex vivo platelet aggregation to PAR1 agonist SFLLRN; assay type: in vivo; conditions: for inhibition at 2 mg/kg: read-out: inhibition of final aggregation to 8 μmol/L SFLLRN, 2 mg/kg
PAR1 [5] = target: T1, PAR1; conditions: cited from earlier work; remark: listed apart in the source

## CCOC(=O)N[C@@H]1CC[C@@H]2[C@@H](C1)C[C@H]1C(=O)O[C@H](C)[C@H]1[C@H]2/C=C/c1ccc(-c2cccc(F)c2)cn1 [Vorapaxar, vorapaxar]
PAR1 [1]; 40-mg loading dose (≈0.4 mg/kg)
  inhibition of SFLLRN-induced aggregation at 2 hours: ≥ 80%
PAR1 [1]; 40-mg oral loading dose
  inhibition of SFLLRN-induced aggregation at 30 minutes: no appreciable inhibition

## CCCCCCCCCCCCCCCC(=O)N[C@@H](CCCCN)C(=O)N[C@@H](CCCCN)C(=O)N[C@@H](CO)C(=O)N[C@@H](CCCNC(=N)N)C(=O)N[C@@H](C)C(=O)N[C@@H](CC(C)C)C(=O)N[C@@H](Cc1ccccc1)C(N)=O [PZ-128] (Palmitoyl-KKSRALF-NH2)
[2]; all subjects
  drug in plasma at 24 to 192 hours: undetectable; also recorded: no detectable drug
[2]; any time point, all subjects
  PZ-128 in urine: nondetectable; also recorded: little or no PZ-128 detected; also recorded: not renally cleared
[2]; human, plasma, intravenous
  Cmax: 4700 to 21500 nM
  Vd: 0.11 to 0.17 L/kg
[2]; human, plasma, intravenous, 0.5 mg/kg
  Cmax: 1800 to 2700 nM
[2]; human, plasma, iv
  half-life: 1.3 to 1.8 h
  level at time molar: 1000 to 3000 nM
[2]; human, plasma, iv, 0.5 mg/kg
  level at time molar at 6 h: < 500 nM
[2]; in vivo
  peak plasma drug levels, 2-mg/kg versus 1-mg/kg cohort: 2 fold
[3]; 0.5 mg/kg, 2-hour infusion, antiallergic premedication
  tolerability / allergic response: none of these subjects had an allergic response; also recorded: appeared to be well tolerated
[3]; 0.01-, 0.03-, 0.1-, and 0.3-mg/kg, 1-hour intravenous infusion
  tolerability: well tolerated
[3]; 0.5–2 mg/kg
  transient tingling or numb sensation in the skin: commonly reported
[3]; 2-mg/kg dose over the 1-hour infusion
  subjects with no hemodynamic effects: 50%
[3]; any dose
  effects on coagulation, hemostasis parameters, or bleeding: No significant effects
  heart rate, ECG parameters (RR, PR, QRS, QT, QTc, QTd) or pulmonary function: no significant changes
[3]; highest doses (1–2 mg/kg), 1-hour infusion
  most important adverse event: acute allergic reactions
[3]; human, in vivo
  clinical chemistry, hematology, urinalysis: not significantly affected
PAR1 [4]; 1 to 2-hour time points
  inhibition at 2 mg/kg: 96 to 98%
PAR1 [4]; 6 to 192-hour time points
  inhibition at 2 mg/kg: 15 to 21%
PAR1 [4]; read-out: mean inhibition of platelet aggregation (final), 8 μmol/L SFLLRN, 0.3 mg/kg, 30 minutes to 6 hours
  inhibition at 0.3 mg/kg: 20 to 40%
PAR1 [4]; read-out: mean inhibition of platelet aggregation (final), 8 μmol/L SFLLRN, 0.5 mg/kg, 30 minutes to 6 hours
  inhibition at 0.5 mg/kg: 40 to 60%

## CCOc1cc2c(c(F)c1OCC)C(=N)N(CC(=O)c1cc(N3CCOCC3)c(OC)c(C(C)(C)C)c1)C2 [atopaxar]
PAR1 [5]; LANCELOT-ACS subjects
  time to maximal platelet inhibition after the loading dose: 6 h
PAR1 [5]; higher dose levels
  QTc interval: prolongation of the QTc interval was observed in some individuals

Source: article PMC4836853 (Arteriosclerosis, thrombosis, and vascular biology, 2016)
